# Reference: ChEMBL document CHEMBL1932938, “From COX-2 inhibitor nimesulide to potent anti-cancer agent: synthesis, in vitro, in vivo and pharmacokinetic evaluation” (Eur J Med Chem, 2012)
# Key:
# SK-BR-3 [1] = assay: Cell cycle arrest in human SK-BR-3 cells assessed as accumulation at G2/M phase at 0.10 uM after 3 hrs using propidium iodide staining by FACS analysis; format: functional
# Procedure, shortened: (§1)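 SKBR-3 cells in RPMI1640 with 10% heat-inactivated FBS at 37 °C and 5% CO₂ were treated for the stated times. Cells were fixed overnight in 70% EtOH at −20 °C, then stained with propidium iodide buffer (38 mM sodium citrate pH 7.5, 69 µM PI, 120 µg/mL RNase A) for 15 min at room temperature in the dark. Up to 1×10⁴ gated cells were analyzed by flow cytometry, giving percent distribution per phase.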
# SK-BR-3 [2] = assay: Cell cycle arrest in human SK-BR-3 cells assessed as accumulation at S phase at 0.10 uM after 6 hrs using propidium iodide staining by FACS analysis; format: functional; procedure, shortened: as §1
# SK-BR-3 [3] = assay: Cell cycle arrest in human SK-BR-3 cells assessed as accumulation at G1 phase at 0.50 uM after 12 hrs using propidium iodide staining by FACS analysis; format: functional; procedure, shortened: as §1
# SK-BR-3 [4] = assay: Cell cycle arrest in human SK-BR-3 cells assessed as accumulation at G1 phase at 5 uM after 12 hrs using propidium iodide staining by FACS analysis; format: functional; procedure, shortened: as §1
# SK-BR-3 [5] = assay: Cell cycle arrest in human SK-BR-3 cells assessed as accumulation at G2/M phase at 5 uM after 12 hrs using propidium iodide staining by FACS analysis; format: functional; procedure, shortened: as §1
# SK-BR-3 [6] = assay: Cell cycle arrest in human SK-BR-3 cells assessed as accumulation at S phase at 0.10 uM after 18 hrs using propidium iodide staining by FACS analysis; format: functional; procedure, shortened: as §1
# SK-BR-3 [7] = assay: Cell cycle arrest in human SK-BR-3 cells assessed as accumulation at G2/M phase at 0.10 uM after 18 hrs using propidium iodide staining by FACS analysis; format: functional; procedure, shortened: as §1
# SK-BR-3 [8] = assay: Cell cycle arrest in human SK-BR-3 cells assessed as accumulation at S phase at 0.50 uM after 18 hrs using propidium iodide staining by FACS analysis; format: functional
# SK-BR-3 [9] = assay: Cell cycle arrest in human SK-BR-3 cells assessed as accumulation at Sub-G1 phase at 5 uM after 18 hrs using propidium iodide staining by FACS analysis; format: functional
# SK-BR-3 [10] = assay: Cell cycle arrest in human SK-BR-3 cells assessed as accumulation at G1 phase at 0.50 uM after 24 hrs using propidium iodide staining by FACS analysis; format: functional; procedure, shortened: as §1
# SK-BR-3 [11] = assay: Cell cycle arrest in human SK-BR-3 cells assessed as accumulation at S phase at 5 uM after 24 hrs using propidium iodide staining by FACS analysis; format: functional
# HL-60(TB) = assay: Growth inhibition of human HL-60(TB) cells after 48 hrs by SRB assay; format: functional
# Procedure, shortened: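 Tested in the 60-cell-line panel of the NCI Developmental Therapeutics Program with 48 h drug exposure. The read-out is cellular protein.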
# MOLT-4 = assay: Growth inhibition of human MOLT4 cells after 48 hrs by SRB assay; format: functional
# HOP-92 = assay: Growth inhibition of human HOP92 cells after 48 hrs by SRB assay; format: functional
# NCI-H460 = assay: Growth inhibition of human NCI-H460 cells after 48 hrs by SRB assay; format: functional
# HCT-15 = assay: Growth inhibition of human HCT15 cells after 48 hrs by SRB assay; format: functional
# SF-268 = assay: Growth inhibition of human SF268 cells after 48 hrs by SRB assay; format: functional
# SNB-19 = assay: Growth inhibition of human SNB19 cells after 48 hrs by SRB assay; format: functional
# Malme-3M = assay: Growth inhibition of human MALME-3M cells after 48 hrs by SRB assay; format: functional
# OVCAR-3 = assay: Growth inhibition of human OVCAR3 cells after 48 hrs by SRB assay; format: functional
# RXF 393 = assay: Growth inhibition of human RXF393 cells after 48 hrs by SRB assay; format: functional
# SN12C = assay: Growth inhibition of human SN12C cells after 48 hrs by SRB assay; format: functional
# DU-145 = assay: Growth inhibition of human DU145 cells after 48 hrs by SRB assay; format: functional
# BT-549 = assay: Growth inhibition of human BT549 cells after 48 hrs by SRB assay; format: functional
# [12] = Tmax in Sprague-Dawley rat plasma at 20 mg/kg, ip; format: ADME, organism-based; design: dose 20 mg/kg, route intraperitoneal
# Procedure, shortened: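 Male Sprague–Dawley rats (300–350 g, n=3), fasted overnight with water allowed. Single 20 mg/kg i.p. dose in PBS with 0.1% Tween80 and 20% DMSO. Blood taken from saphenous and femoral veins into heparinized tubes at 0, 0.25, 0.5, 1, 2, 4, 8 and 24 h. Plasma quantified by LC-MS/MS (MRM, 483.3→404.3) after tert-butyl methyl ether/hexane extraction. Parameters derived non-compartmentally.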
# SK-BR-3 [13] = assay: Cell cycle arrest in human SK-BR-3 cells assessed as accumulation at G2/M phase at 5 uM after 3 hrs using propidium iodide staining by FACS analysis; format: functional; procedure, shortened: as §1
# SK-BR-3 [14] = assay: Cell cycle arrest in human SK-BR-3 cells assessed as accumulation at Sub-G1 phase at 0.50 uM after 3 hrs using propidium iodide staining by FACS analysis; format: functional
# SK-BR-3 [15] = assay: Cell cycle arrest in human SK-BR-3 cells assessed as accumulation at S phase at 0.25 uM after 3 hrs using propidium iodide staining by FACS analysis; format: functional
# SK-BR-3 [16] = assay: Cell cycle arrest in human SK-BR-3 cells assessed as accumulation at Sub-G1 phase at 0.50 uM after 6 hrs using propidium iodide staining by FACS analysis; format: functional
# SK-BR-3 [17] = assay: Cell cycle arrest in human SK-BR-3 cells assessed as accumulation at Sub-G1 phase at 5 uM after 6 hrs using propidium iodide staining by FACS analysis; format: functional
# SK-BR-3 [18] = assay: Cell cycle arrest in human SK-BR-3 cells assessed as accumulation at G1 phase at 5 uM after 6 hrs using propidium iodide staining by FACS analysis; format: functional; procedure, shortened: as §1
# [19] = read-out: LC50 (the source's name)
smiles,measurement,setting,value
Cc1ccc(C)c(COc2cc(NC(=O)c3ccc4c(c3)OCO4)ccc2N(C)S(C)(=O)=O)c1,Activity,SK-BR-3 [1],8.83%
same,Activity,SK-BR-3 [2],15.84%
same,Activity,SK-BR-3 [3],63.15%
same,Activity,SK-BR-3 [4],63.71%
same,Activity,SK-BR-3 [5],20.54%
same,Activity,SK-BR-3 [6],8.71%
same,Activity,SK-BR-3 [7],9.71%
same,Activity,SK-BR-3 [8],7.28%
same,Activity,SK-BR-3 [9],8.31%
same,Activity,SK-BR-3 [10],31.77%
same,Activity,SK-BR-3 [11],11.53%
same,growth inhibition (GI),HL-60(TB),Dose-dependent effect
same,GI50,"HL-60(TB); HL-60, 48 h",26.9 nM
same,TGI,"HL-60(TB); HL-60, 48 h",96.7 nM
same,CC50,"HL-60(TB); HL-60, 48 h, read-out: LC50 (the source's name)",> 100000 nM
same,growth inhibition (GI),MOLT-4,Dose-dependent effect
same,GI50,"MOLT-4; MOLT-4, 48 h",163 nM
same,TGI,"MOLT-4; MOLT-4, 48 h",> 100000 nM
same,CC50,"MOLT-4; MOLT-4, 48 h, read-out: LC50 (the source's name)",> 100000 nM
same,growth inhibition (GI),HOP-92,Dose-dependent effect
same,GI50,"HOP-92; HOP-92, 48 h",3220 nM
same,TGI,"HOP-92; HOP-92, 48 h",> 100000 nM
same,CC50,"HOP-92; HOP-92, 48 h, read-out: LC50 (the source's name)",> 100000 nM
same,growth inhibition (GI),NCI-H460,Dose-dependent effect
same,GI50,"NCI-H460; NCI-H460, 48 h",184 nM
same,TGI,"NCI-H460; NCI-H460, 48 h",744 nM
same,CC50,"NCI-H460; NCI-H460, 48 h, read-out: LC50 (the source's name)",> 100000 nM
same,growth inhibition (GI),HCT-15,Dose-dependent effect
same,GI50,"HCT-15; HCT-15, 48 h",289 nM
same,TGI,"HCT-15; HCT-15, 48 h",> 100000 nM
same,CC50,"HCT-15; HCT-15, 48 h, read-out: LC50 (the source's name)",> 100000 nM
same,growth inhibition (GI),SF-268,Dose-dependent effect
same,GI50,"SF-268; SF-268, 48 h",288 nM
same,TGI,"SF-268; SF-268, 48 h",> 100000 nM
same,CC50,"SF-268; SF-268, 48 h, read-out: LC50 (the source's name)",> 100000 nM
same,growth inhibition (GI),SNB-19,Dose-dependent effect
same,GI50,"SNB-19; SNB-19, 48 h",537 nM
same,TGI,"SNB-19; SNB-19, 48 h",> 100000 nM
same,CC50,"SNB-19; SNB-19, 48 h, read-out: LC50 (the source's name)",> 100000 nM
same,GI50,Malme-3M,229 nM
same,TGI,Malme-3M,> 100000 nM
same,growth inhibition (GI),Malme-3M,Dose-dependent effect
same,CC50,Malme-3M; [19],> 100000 nM
same,growth inhibition (GI),OVCAR-3,Dose-dependent effect
same,TGI,"OVCAR-3; OVCAR-3, 48 h",166 nM
same,growth inhibition (GI),RXF 393,Dose-dependent effect
same,GI50,"RXF 393; RXF 393, 48 h",128 nM
same,TGI,"RXF 393; RXF 393, 48 h",403 nM
same,GI50,SN12C,472 nM
same,TGI,SN12C,> 100000 nM
same,growth inhibition (GI),SN12C,Dose-dependent effect
same,CC50,SN12C; [19],> 100000 nM
same,growth inhibition (GI),DU-145,Dose-dependent effect
same,GI50,"DU-145; DU-145, 48 h",159 nM
same,TGI,"DU-145; DU-145, 48 h",457 nM
same,CC50,"DU-145; DU-145, 48 h, read-out: LC50 (the source's name)",> 100000 nM
same,growth inhibition (GI),BT-549,Dose-dependent effect
same,GI50,"BT-549; BT-549, 48 h",656 nM
same,TGI,"BT-549; BT-549, 48 h",> 100000 nM
same,CC50,"BT-549; BT-549, 48 h, read-out: LC50 (the source's name)",> 100000 nM
same,Tmax,[12],2 h
same,Activity,SK-BR-3 [13],11.57%
same,Activity,SK-BR-3 [14],3.43%
same,Activity,SK-BR-3 [15],16.34%
same,Activity,SK-BR-3 [16],4.03%
same,Activity,SK-BR-3 [17],3.42%
same,Activity,SK-BR-3 [18],64.76%
